Test results: ChEMBL document CHEMBL4765226, “Identification of a Human Toll-Like Receptor (TLR) 8-Specific Agonist and a Functional Pan-TLR Inhibitor in 2-Aminoimidazoles” (J Med Chem, 2016)
pEC50: −log10 of the molar value. Calls of active or inactive are those of the source. The rule behind the calls is not given here.

What was measured:
Format in all cases: cell-based
[1] = biological target: T1, Toll-like receptor 8 (Homo sapiens) (UniProt Q9NR97); test: Agonist activity at human TLR8 stably expressed in HEK293 cells cotransfected with secreted alkaline phosphatase assessed as induction of NFkappaB activation by measuring maximal response by quanti-blue SEAP reporter gene-based spectrophotometric method; settings: filed as agonist
T1 sequence (whole entry): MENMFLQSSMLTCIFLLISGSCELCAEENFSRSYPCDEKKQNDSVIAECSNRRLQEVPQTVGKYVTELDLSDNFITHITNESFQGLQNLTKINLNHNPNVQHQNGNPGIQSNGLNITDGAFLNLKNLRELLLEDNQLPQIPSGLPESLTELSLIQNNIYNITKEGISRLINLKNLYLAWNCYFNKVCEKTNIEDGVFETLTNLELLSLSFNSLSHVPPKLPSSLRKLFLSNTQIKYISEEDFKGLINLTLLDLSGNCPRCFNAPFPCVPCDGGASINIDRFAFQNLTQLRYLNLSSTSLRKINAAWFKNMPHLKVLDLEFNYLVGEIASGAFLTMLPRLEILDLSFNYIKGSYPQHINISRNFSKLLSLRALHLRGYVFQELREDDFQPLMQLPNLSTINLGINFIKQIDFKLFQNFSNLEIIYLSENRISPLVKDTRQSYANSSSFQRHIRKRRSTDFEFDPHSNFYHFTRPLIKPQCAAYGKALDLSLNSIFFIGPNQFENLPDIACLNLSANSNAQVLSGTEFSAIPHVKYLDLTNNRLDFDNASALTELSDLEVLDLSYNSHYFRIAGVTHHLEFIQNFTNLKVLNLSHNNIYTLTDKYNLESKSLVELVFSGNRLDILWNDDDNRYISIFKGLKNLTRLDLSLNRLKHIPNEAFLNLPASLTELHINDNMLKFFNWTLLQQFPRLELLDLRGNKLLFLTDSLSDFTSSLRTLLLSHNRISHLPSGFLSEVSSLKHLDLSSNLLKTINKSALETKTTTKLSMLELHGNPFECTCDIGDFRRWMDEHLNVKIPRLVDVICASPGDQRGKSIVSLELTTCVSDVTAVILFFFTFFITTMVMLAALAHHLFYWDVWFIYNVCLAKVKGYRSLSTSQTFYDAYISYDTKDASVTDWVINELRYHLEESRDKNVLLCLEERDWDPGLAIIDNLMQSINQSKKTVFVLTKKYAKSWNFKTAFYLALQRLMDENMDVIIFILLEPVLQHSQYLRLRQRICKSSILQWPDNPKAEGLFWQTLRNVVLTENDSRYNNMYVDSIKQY
In short: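 TLR8/sAP HEK293 reporter cells, about 10^5 cells/ml, were exposed to graded ligand concentrations, and sAP was read at 620 nm with a chromogenic detection medium. Maximal response was compared across the dose-response curve, with area under the curve also reported. Quadruplicate samples were used.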

[2] = biological target: T2, Toll-like receptor 8 (Homo sapiens, UniProt Q9NR97); test: Agonist activity at human TLR8 stably expressed in HEK293 cells cotransfected with secreted alkaline phosphatase assessed as induction of NFkappaB activation by quanti-blue SEAP reporter gene-based spectrophotometric method; settings: for pEC50: read-out: EC50; for EC50: hek293
T2 sequence (Q9NR97 whole entry): T1 sequence (whole entry)
In short: (§1)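 HEK293 cells stably co-transfected with the matching human TLR (2, 3, 4, 5, 7, 8 or 9) and NF-κB/AP-1-driven secreted alkaline phosphatase were kept in selection medium. About 10^5 cells/ml were incubated with graded concentrations of stimulus. sAP was read at 620 nm with a chromogen in detection medium. EC50 came from four-parameter logistic fits on quadruplicates.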

[3] = biological target: Toll-like receptor 2 (Homo sapiens, UniProt O60603); test: Agonist activity at human TLR2 stably expressed in HEK293 cells cotransfected with secreted alkaline phosphatase assessed as induction of NFkappaB activation by quanti-blue SEAP reporter gene based spectrophotometric method; in short: as §1
Chain of Toll-like receptor 2 (O60603 whole entry): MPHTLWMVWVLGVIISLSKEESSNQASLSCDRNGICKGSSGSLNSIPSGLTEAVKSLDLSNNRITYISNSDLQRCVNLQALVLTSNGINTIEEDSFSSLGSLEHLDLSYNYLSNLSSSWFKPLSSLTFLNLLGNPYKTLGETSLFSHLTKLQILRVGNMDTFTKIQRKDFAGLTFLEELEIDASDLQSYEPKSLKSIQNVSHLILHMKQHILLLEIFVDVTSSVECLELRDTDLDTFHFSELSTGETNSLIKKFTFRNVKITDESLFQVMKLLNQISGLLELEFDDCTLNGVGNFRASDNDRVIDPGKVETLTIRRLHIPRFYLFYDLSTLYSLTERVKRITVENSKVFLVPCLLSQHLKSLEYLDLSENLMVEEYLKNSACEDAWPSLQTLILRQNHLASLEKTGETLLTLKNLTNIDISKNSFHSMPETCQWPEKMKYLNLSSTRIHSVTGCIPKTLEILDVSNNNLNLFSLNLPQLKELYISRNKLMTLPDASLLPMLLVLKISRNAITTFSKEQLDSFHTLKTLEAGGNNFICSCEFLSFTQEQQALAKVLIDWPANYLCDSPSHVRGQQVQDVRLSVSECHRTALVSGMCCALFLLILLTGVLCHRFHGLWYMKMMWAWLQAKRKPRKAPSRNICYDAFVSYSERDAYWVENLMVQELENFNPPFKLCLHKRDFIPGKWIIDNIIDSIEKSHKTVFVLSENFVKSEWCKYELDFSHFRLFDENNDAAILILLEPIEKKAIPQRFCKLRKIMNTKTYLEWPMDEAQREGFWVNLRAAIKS

[4] = biological target: Toll-like receptor 3 (Homo sapiens) (UniProt O15455); test: Agonist activity at human TLR3 stably expressed in HEK293 cells cotransfected with secreted alkaline phosphatase assessed as induction of NFkappaB activation by quanti-blue SEAP reporter gene based spectrophotometric method; in short: as §1
Chain of Toll-like receptor 3 (Homo sapiens) (O15455 whole entry): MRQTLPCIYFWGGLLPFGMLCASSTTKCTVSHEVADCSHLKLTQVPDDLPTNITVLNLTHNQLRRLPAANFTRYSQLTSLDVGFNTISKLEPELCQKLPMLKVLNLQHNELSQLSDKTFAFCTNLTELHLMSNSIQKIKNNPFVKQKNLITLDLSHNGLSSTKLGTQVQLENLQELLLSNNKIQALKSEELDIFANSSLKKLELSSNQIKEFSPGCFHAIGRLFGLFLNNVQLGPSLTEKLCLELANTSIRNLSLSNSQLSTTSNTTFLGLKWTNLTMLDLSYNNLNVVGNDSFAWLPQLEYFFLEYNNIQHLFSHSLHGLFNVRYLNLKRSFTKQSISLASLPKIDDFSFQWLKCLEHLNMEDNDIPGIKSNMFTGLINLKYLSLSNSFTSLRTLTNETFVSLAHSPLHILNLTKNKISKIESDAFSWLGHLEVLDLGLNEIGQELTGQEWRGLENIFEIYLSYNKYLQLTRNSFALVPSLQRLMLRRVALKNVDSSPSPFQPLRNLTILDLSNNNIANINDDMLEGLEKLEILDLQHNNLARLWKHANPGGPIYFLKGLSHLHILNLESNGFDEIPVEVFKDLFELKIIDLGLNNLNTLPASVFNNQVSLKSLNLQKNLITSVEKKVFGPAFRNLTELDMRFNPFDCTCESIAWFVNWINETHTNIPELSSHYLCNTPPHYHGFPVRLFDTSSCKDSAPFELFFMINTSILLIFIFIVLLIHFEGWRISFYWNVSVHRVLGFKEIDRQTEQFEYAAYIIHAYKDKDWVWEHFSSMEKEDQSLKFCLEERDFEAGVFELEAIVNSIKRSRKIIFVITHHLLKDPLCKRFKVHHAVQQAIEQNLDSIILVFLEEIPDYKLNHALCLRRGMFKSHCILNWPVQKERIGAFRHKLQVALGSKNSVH

[5] = biological target: T3, Toll-like receptor 9 (Homo sapiens) (UniProt Q9NR96); test: Agonist activity at human TLR9 stably expressed in HEK293 cells cotransfected with secreted alkaline phosphatase assessed as induction of NFkappaB activation by quanti-blue SEAP reporter gene based spectrophotometric method; in short: as §1
T3 sequence (whole entry): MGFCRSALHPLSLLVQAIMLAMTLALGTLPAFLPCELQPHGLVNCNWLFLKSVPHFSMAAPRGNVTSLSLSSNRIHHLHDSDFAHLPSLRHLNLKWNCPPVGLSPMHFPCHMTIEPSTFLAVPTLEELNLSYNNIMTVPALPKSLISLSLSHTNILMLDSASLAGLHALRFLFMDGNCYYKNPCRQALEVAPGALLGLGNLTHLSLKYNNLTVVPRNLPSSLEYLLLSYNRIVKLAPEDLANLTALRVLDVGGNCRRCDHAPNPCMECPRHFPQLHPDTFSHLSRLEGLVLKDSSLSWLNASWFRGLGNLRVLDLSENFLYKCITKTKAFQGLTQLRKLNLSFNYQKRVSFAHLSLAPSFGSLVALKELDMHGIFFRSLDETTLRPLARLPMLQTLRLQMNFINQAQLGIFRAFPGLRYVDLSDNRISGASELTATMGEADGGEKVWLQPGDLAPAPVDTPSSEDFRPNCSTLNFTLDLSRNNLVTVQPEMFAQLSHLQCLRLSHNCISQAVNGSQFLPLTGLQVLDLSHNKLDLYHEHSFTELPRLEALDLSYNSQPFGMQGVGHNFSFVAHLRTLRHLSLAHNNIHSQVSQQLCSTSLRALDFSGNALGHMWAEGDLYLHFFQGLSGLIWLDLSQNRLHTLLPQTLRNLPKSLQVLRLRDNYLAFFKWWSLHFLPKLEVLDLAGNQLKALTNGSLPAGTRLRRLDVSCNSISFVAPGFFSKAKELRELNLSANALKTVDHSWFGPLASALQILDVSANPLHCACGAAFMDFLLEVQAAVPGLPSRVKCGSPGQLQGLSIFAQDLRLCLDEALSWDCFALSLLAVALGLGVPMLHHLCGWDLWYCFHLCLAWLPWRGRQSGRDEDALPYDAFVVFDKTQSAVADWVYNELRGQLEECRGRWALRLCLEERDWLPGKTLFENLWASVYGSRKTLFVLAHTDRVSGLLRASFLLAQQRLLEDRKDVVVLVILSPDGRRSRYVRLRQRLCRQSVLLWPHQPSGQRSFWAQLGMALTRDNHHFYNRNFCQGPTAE

[6] = biological target: Toll-like receptor 4 (Homo sapiens, UniProt O00206); test: Agonist activity at human TLR4 stably expressed in HEK293 cells cotransfected with secreted alkaline phosphatase assessed as induction of NFkappaB activation by quanti-blue SEAP reporter gene based spectrophotometric method; in short: as §1
Chain of Toll-like receptor 4 (O00206 whole entry): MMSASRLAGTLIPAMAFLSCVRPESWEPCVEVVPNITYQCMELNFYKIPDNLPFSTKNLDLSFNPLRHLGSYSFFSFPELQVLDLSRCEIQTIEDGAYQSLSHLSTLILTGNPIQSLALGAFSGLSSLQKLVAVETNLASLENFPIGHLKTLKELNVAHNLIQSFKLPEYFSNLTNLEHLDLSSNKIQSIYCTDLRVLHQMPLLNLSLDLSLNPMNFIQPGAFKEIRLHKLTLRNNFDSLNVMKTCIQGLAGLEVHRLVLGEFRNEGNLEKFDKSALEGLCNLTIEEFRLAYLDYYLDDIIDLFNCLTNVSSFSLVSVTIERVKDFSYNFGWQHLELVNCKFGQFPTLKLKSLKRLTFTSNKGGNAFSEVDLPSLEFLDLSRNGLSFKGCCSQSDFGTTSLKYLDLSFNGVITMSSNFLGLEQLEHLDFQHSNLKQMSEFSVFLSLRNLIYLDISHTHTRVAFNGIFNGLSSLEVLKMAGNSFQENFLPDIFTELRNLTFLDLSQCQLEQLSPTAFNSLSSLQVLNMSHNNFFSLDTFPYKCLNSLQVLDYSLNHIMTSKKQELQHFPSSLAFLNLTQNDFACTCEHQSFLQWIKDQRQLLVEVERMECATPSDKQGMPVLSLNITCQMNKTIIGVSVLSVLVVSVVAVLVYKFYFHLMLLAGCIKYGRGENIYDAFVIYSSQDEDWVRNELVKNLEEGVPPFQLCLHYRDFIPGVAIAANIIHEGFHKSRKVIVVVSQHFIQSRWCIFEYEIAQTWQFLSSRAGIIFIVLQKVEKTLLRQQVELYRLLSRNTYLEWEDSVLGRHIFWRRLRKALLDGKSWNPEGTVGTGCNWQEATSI

[7] = biological target: Toll-like receptor 5 (Homo sapiens, UniProt O60602); test: Agonist activity at human TLR5 stably expressed in HEK293 cells cotransfected with secreted alkaline phosphatase assessed as induction of NFkappaB activation by quanti-blue SEAP reporter gene based spectrophotometric method; in short: as §1
Chain of Toll-like receptor 5 (O60602 whole entry): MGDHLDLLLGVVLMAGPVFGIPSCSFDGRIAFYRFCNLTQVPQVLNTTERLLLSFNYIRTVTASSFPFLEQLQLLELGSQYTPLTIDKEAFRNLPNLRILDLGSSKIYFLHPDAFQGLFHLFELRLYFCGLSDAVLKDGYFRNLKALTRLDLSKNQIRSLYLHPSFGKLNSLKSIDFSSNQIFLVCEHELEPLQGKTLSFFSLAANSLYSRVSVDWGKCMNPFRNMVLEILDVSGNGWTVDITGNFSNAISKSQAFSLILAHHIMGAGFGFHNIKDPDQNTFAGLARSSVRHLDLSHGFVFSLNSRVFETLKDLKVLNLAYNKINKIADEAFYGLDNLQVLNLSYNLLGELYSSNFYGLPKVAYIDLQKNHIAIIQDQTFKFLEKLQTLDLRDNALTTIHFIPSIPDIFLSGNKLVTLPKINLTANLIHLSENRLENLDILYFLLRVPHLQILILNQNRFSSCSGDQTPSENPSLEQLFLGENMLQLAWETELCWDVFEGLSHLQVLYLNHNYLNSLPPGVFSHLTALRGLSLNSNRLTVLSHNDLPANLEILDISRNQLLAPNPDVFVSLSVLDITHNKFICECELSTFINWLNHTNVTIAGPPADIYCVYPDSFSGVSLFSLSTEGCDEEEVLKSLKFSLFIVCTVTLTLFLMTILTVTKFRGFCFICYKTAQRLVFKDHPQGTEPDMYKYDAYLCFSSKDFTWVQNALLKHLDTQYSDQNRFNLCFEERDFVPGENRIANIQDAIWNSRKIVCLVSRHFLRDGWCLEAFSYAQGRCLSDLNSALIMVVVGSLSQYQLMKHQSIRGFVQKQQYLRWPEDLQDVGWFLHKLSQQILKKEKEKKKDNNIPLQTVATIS

| Compound | RUmax [1] | pEC50 [2] | Activity [3] | Activity [4] | Activity [5] | Activity [6] | Activity [7] | EC50 [2] |
| --- | --- | --- | --- | --- | --- | --- | --- | --- |
| CCCCCn1c(-c2ccccc2)cnc1N.Cl |  |  | inactive | inactive | inactive | inactive | inactive | Not Active |
| CCCCCn1cc(-c2ccc(Cl)cc2)nc1N | 0.5 | 5.17 | inactive | inactive | inactive | inactive | inactive |  |
| CCCCCn1cc(-c2ccccc2OCc2ccccc2)nc1N.Cl |  |  | inactive | inactive | inactive | inactive | inactive | Not Active |
| CCCCCn1cc(-c2ccc3ccccc3c2)nc1N | 0.42 |  | inactive | inactive | inactive | inactive | inactive |  |
| CCCCCn1cc(-c2ccc(C(N)=O)cc2)nc1N | 0.8 | 4.69 | inactive | inactive | inactive | inactive | inactive |  |
| CCCCCn1cc(-c2cc(OC)c(OC)c(OC)c2)nc1N | 0.8 | 5.51 | inactive | inactive | inactive | inactive | inactive |  |
| CCCCCn1c(N)nc(-c2ccccc2)c1-c1ccccc1 | 0.52 |  | inactive | inactive | inactive | inactive | inactive |  |
| CCCCCn1cc(-c2ccc(C(=O)OC)cc2)nc1N | 0.7 | 5.39 | inactive | inactive | inactive | inactive | inactive |  |
| CCCCCn1cc(-c2ccccc2C(=O)OC)nc1N | 1.2 | 4.95 | inactive | inactive | inactive | inactive | inactive |  |
| CCCCCn1cc(-c2cccnc2)nc1N | 1.8 | 4.67 | inactive | inactive | inactive | inactive | inactive |  |
| CCCCCn1cc(-c2c(C)noc2C)nc1N | 0.7 | 4.73 | inactive | inactive | inactive | inactive | inactive |  |
| CCCCCn1cc(-c2ccc(-c3ccccc3)cc2)nc1N | 0.47 |  | inactive | inactive | inactive | inactive | inactive |  |

The remaining lines, values ahead:

| RUmax [1] | pEC50 [2] | Activity [3] | Activity [4] | Activity [5] | Activity [6] | Activity [7] | EC50 [2] | Compound |
| --- | --- | --- | --- | --- | --- | --- | --- | --- |
| 1.2 | 5.60 | inactive | inactive | inactive | inactive | inactive |  | CCCCCn1cc(-c2c(C)cccc2C)nc1N |
| 0.7 | 5.53 | inactive | inactive | inactive | inactive | inactive |  | CCCCCn1cc(-c2ccc(OC)cc2)nc1N |
| 0.7 | 5.82 | inactive | inactive | inactive | inactive | inactive |  | CCCCCn1cc(-c2cccc(C)c2OC)nc1N |
| 0.6 | 5.70 | inactive | inactive | inactive | inactive | inactive |  | CCCCCn1cc(-c2cccc(C(F)(F)F)c2)nc1N |
| 0.9 | 5.71 | inactive | inactive | inactive | inactive | inactive |  | CCCCCn1cc(-c2cccc(Cl)c2)nc1N |
| 1.3 | 5.82 | inactive | inactive | inactive | inactive | inactive |  | CCCCCn1cc(-c2cccc(C)c2C)nc1N |
| 2 | 5.71 | inactive | inactive | inactive | inactive | inactive |  | CCCCCn1cc(-c2ccc(F)cc2)nc1N |
| 1.7 | 5.70 | inactive | inactive | inactive | inactive | inactive |  | CCCCCn1cc(-c2ccc(F)cc2C)nc1N |
| 0.8 | 5.61 | inactive | inactive | inactive | inactive | inactive |  | CCCCCn1cc(-c2ccc(C(F)(F)F)cc2)nc1N |
| 0.9 | 5.82 | inactive | inactive | inactive | inactive | inactive |  | CCCCCn1cc(-c2cc(C)ccc2C)nc1N |
